Calls of active or inactive are those of the source. No cut-off for these calls is given here.
Assays:
[1] = target: T1, Peroxisome proliferator-activated receptor delta (Homo sapiens, UniProt Q03181); test: Inhibition of human PPARdelta receptor by ligand displacement assay
T1 sequence (Q03181 whole entry): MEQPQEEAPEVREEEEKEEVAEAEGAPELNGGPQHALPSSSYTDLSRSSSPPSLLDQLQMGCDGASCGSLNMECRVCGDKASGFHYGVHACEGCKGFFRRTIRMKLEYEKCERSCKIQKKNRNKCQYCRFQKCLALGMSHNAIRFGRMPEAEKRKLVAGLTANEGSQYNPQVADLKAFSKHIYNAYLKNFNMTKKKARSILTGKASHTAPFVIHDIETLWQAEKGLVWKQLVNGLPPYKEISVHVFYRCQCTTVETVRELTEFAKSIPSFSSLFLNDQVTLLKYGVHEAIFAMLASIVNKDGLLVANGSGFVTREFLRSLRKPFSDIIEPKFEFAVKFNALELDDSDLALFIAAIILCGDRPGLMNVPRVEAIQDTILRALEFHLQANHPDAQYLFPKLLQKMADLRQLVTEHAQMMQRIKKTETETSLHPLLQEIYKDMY

[2] = target: T2, Peroxisome proliferator-activated receptor alpha (Homo sapiens, UniProt Q07869); test: Displacement of [3H]GW2433 from human PPARalpha receptor by ligand displacement assay
T2 sequence (Q07869 whole entry): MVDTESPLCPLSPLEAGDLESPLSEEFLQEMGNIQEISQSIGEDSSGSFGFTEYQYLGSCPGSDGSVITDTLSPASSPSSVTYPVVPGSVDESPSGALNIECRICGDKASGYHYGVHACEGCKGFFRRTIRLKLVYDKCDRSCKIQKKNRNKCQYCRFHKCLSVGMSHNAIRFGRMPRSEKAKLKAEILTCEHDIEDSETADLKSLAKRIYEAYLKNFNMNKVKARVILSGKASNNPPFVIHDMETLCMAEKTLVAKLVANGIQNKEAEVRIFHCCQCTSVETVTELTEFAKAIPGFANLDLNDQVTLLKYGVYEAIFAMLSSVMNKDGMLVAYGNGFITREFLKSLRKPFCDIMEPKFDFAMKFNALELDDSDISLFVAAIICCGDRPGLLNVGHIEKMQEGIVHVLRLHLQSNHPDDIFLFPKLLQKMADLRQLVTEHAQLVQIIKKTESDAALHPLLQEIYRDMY

[3] = target: T1, Peroxisome proliferator-activated receptor delta
[4] = target: T3, Peroxisome proliferator-activated receptor gamma (Homo sapiens, UniProt P37231); test: Inhibition of human PPARgamma receptor by ligand displacement assay
T3 sequence (P37231 whole entry): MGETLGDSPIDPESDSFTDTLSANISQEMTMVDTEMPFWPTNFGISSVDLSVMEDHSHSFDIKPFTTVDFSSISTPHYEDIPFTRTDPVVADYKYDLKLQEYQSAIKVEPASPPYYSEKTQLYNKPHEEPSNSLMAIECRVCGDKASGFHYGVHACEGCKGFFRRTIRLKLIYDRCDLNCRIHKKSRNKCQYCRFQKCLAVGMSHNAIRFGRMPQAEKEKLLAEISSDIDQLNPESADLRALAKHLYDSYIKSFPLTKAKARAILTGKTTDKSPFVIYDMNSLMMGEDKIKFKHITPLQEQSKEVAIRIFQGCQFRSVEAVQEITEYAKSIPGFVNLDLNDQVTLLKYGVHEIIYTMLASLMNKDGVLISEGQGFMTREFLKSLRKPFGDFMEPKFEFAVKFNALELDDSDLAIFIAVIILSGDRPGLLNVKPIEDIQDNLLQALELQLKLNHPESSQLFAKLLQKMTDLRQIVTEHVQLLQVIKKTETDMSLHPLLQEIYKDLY

Homo sapiens [5] = species on record: Homo sapiens; test: Inhibition of against 2-(4-((2-(3-fluoro-4-(trifluoromethyl)phenyl)-4-methylthiazol-5-yl)methylthio)-2-methylphenoxy)acetic acid-induced CPT1a gene expression in human skeletal muscle cell at 10 to 10000 nM; type: functional
Method in brief: (§1)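 Human skeletal muscle cells were stimulated with PPARδ agonist to induce transcription of the target genes CPT1a and PDK4. Compound was co-tested at various doses, and antagonism of the agonist-stimulated expression was read out.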

SW480 = test: Antiproliferative against human SW480 cells at 10 uM; type: functional, cell-based
Method in brief: (§2)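 Colorectal lines (SW480, HCT116, DLD1, RKO) and non-colorectal lines (A549, HEK293) were incubated with compound for 3 days at concentrations up to 10 μM. Proliferation was compared with DMSO vehicle. Staurosporine and actinomycin D served as positive controls.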

Homo sapiens [6] = species on record: Homo sapiens; test: Inhibition of PDK4 gene expression in human skeletal muscle cell at 10 to 10000 nM; type: functional
Method in brief: (§3)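 Human skeletal muscle cells were treated with compound at various doses without added agonist. Basal CPT1a and PDK4 transcript expression was assessed.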

[7] = Oral bioavailability in C57BL/6 mouse at 10 mg/kg; type: ADME, organism-based; conditions: in vivo
Method in brief: (§4)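 Male C57BL/6 mice were dosed intravenously at 0.5 mg/kg and orally at 10 mg/kg. Clearance and Vss were taken from the iv arm. Cmax, AUCinf, half-life and oral bioavailability were taken from the oral arm. Values are given as mean ± deviation.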

Homo sapiens [8] = species on record: Homo sapiens; test: Inhibition of CPT1a gene expression in human skeletal muscle cell at 10 to 10000 nM; type: functional; method in brief: as §3
[9] = Volume of distribution at steady state in C57BL/6 mouse at 0.5 mg/kg, iv; type: ADME, organism-based; set-up: dose 0.5 mg/kg, route intravenous; conditions: in vivo, read-out: Vdss; method in brief: as §4
HEK293 = test: Antiproliferative against human HEK293 cells at 10 uM; type: functional, cell-based; method in brief: as §2
HCT-116 = test: Antiproliferative against human HCT116 cells at 10 uM; type: functional, cell-based; method in brief: as §2
DLD-1 = test: Antiproliferative against human DLD1 cells at 10 uM; type: functional, cell-based; method in brief: as §2
Homo sapiens [10] = species on record: Homo sapiens; test: Inhibition of against 2-(4-((2-(3-fluoro-4-(trifluoromethyl)phenyl)-4-methylthiazol-5-yl)methylthio)-2-methylphenoxy)acetic acid-induced PDK4 gene expression in human skeletal muscle cell at 10 to 10000 nM; type: functional; method in brief: as §1
[11] = Cmax in C57BL/6 mouse at 10 mg/kg, po; type: ADME, organism-based; set-up: dose 10 mg/kg, route oral; conditions: in vivo; method in brief: as §4
[12] = Half life in C57BL/6 mouse at 10 mg/kg, po; type: ADME, organism-based; set-up: dose 10 mg/kg, route oral; conditions: in vivo; method in brief: as §4
RKO = test: Antiproliferative against human RKO cells at 10 uM; type: functional, cell-based; method in brief: as §2
[13] = AUC (0 to infinity) in C57BL/6 mouse at 10 mg/kg, po; type: ADME, organism-based; set-up: dose 10 mg/kg, route oral, time infinity; conditions: plasma; method in brief: as §4
A549 = test: Antiproliferative against human A549 cells at 10 uM; type: functional, cell-based; method in brief: as §2
[14] = Clearance in C57BL/6 mouse at 0.5 mg/kg, iv; type: ADME, organism-based; set-up: dose 0.5 mg/kg, route intravenous; conditions: in vivo; method in brief: as §4

| SMILES | IC50 [1] [µM] | IC50 [2] [µM] | IC50 [3] [µM] | IC50 [4] [µM] | other results |
| --- | --- | --- | --- | --- | --- |
| CC(C)Cc1ccc(C(=O)NCCS(=O)(=O)c2ccc(C(F)(F)F)cn2)cc1 | 0.316 | > 10 | 0.2 | > 10 | – |
| COC(=O)c1sccc1S(=O)(=O)Nc1ccc(Nc2ccccc2)cc1OC | – | > 10 | – | > 10 | – |
| O=C(NCCCS(=O)(=O)c1ccc(C(F)(F)F)cn1)c1ccc(Cl)cc1 | > 10 | > 10 | – | > 10 | – |
| O=C(NCCS(=O)(=O)c1ccc(C(F)(F)F)cn1)c1ccc(C2CCCCC2)cc1 | 1 | > 10 | – | > 10 | – |
| Cc1ccc(S(=O)(=O)CCNC(=O)c2ccc(Cl)cc2)nc1 | > 10 | > 10 | – | > 10 | – |
| O=C(NCCS(=O)(=O)c1ccc(C(F)(F)F)cn1)c1ccc(Br)cc1F | 0.0501 | > 10 | 0.0794 | > 10 | – |
| O=C(NCCS(=O)(=O)c1ccc(C(F)(F)F)cn1)c1ccc(Cl)cc1 | 0.2 | > 10 | 0.126 | > 10 | Activity (Homo sapiens [5]): Active; Activity (SW480): inactive; Activity (Homo sapiens [6]): inactive; bioavailability [7]: 77%; Activity (Homo sapiens [8]): Active; Vd [9]: 1.7 L/kg; Activity (HEK293): inactive; Activity (HCT-116): inactive; Activity (DLD-1): inactive; Activity (Homo sapiens [10]): Active; Cmax [11]: 0.881 µg/mL; half-life [12]: 2.7 h; Activity (RKO): inactive; AUC(0-inf) [13]: 3.34 µg·h/mL; Activity (A549): inactive; clearance [14]: 2.34 L/h/kg |
| O=C(NCCCS(=O)(=O)c1ccc(C(F)(F)F)cn1)c1ccc(OC(F)(F)F)cc1 | 1.26 | > 10 | – | > 10 | – |
| O=C(NCCS(=O)(=O)c1ccccn1)c1ccc(Cl)cc1 | > 10 | > 10 | – | > 10 | – |

Further lines, with some results ahead:

| IC50 [1] [µM] | IC50 [2] [µM] | IC50 [3] [µM] | IC50 [4] [µM] | SMILES | other results |
| --- | --- | --- | --- | --- | --- |
| 0.126 | > 10 | 0.251 | > 10 | Cc1cc(C(=O)NCCS(=O)(=O)c2ccc(C(F)(F)F)cn2)ccc1Cl | – |
| 0.2 | – | 0.251 | > 10 | O=C(NCCS(=O)(=O)c1ccc(C(F)(F)F)cn1)c1ccc(-c2ccccc2)cc1 | – |
| 0.158 | > 10 | 0.2 | > 10 | O=C(NCCS(=O)(=O)c1ccc(C(F)(F)F)cn1)c1ccc(Cl)cc1Cl | – |
| 0.1 | > 10 | – | > 10 | O=C(NCCS(=O)(=O)c1ccc(C(F)(F)F)cn1)c1ccc(OC(F)(F)F)cc1 | – |
| 0.126 | > 10 | 0.251 | > 10 | O=C(NCCS(=O)(=O)c1ccc(C(F)(F)F)cn1)c1ccc(Cl)c(Br)c1 | – |
